Measurements as given in ChEMBL document CHEMBL4819122, “Novel 4-(piperazin-1-yl)quinolin-2(1H)-one bearing thiazoles with antiproliferative activity through VEGFR-2-TK inhibition” (Bioorg Med Chem, 2021).
Active and inactive are the calls of the source. The rule behind the calls is not given here.

How the values were obtained:
HL-60 = assay: Cytotoxicity against human HL60 assessed as growth inhibition at 10 uM by NCI protocol relative to control; format: functional; conditions: read-out: GI
Method in brief: (§1)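 Run by NCI as a single-dose screen at 10 μM across the sixty-cell-line panel, which covers nine human tumour tissue types. The read-out is percent growth inhibition of treated cells relative to untreated cells.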

MOLT-4 = assay: Cytotoxicity against human MOLT-4 assessed as growth inhibition at 10 uM by NCI protocol relative to control; format: functional; conditions: read-out: GI; method in brief: as §1
SR = assay: Cytotoxicity against human SR assessed as growth inhibition at 10 uM by NCI protocol relative to control; format: functional; conditions: read-out: GI
Method in brief: (§2)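 Run by the NCI under its standard protocol: one dose of 10 μM against a sixty-line panel from nine human tumour tissues. Result given as percent growth inhibition of treated cells relative to untreated cells.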

A549 = assay: Cytotoxicity against human A549 assessed as growth inhibition at 10 uM by NCI protocol relative to control; format: functional; conditions: read-out: GI; method in brief: as §1
EKVX = assay: Cytotoxicity against human EKVX assessed as growth inhibition at 10 uM by NCI protocol relative to control; format: functional; conditions: read-out: GI; method in brief: as §1
HOP-92 = assay: Cytotoxicity against human HOP-92 assessed as growth inhibition at 10 uM by NCI protocol relative to control; format: functional; method in brief: as §1
NCI-H226 = assay: Cytotoxicity against human NCI-H226 assessed as growth inhibition at 10 uM by NCI protocol relative to control; format: functional; conditions: read-out: GI; method in brief: as §1
NCI-H23 = assay: Cytotoxicity against human NCI-H23 assessed as growth inhibition at 10 uM by NCI protocol relative to control; format: functional; conditions: read-out: GI; method in brief: as §1
NCI-H322M = assay: Cytotoxicity against human NCI-H322M assessed as growth inhibition at 10 uM by NCI protocol relative to control; format: functional; conditions: read-out: GI; method in brief: as §1
NCI-H522 = assay: Cytotoxicity against human NCI-H522 assessed as growth inhibition at 10 uM by NCI protocol relative to control; format: functional; conditions: read-out: GI; method in brief: as §1
COLO 205 = assay: Cytotoxicity against human COLO 205 assessed as growth inhibition at 10 uM by NCI protocol relative to control; format: functional; conditions: read-out: GI; method in brief: as §1
HCC 2998 = assay: Cytotoxicity against human HCC-2998 assessed as growth inhibition at 10 uM by NCI protocol relative to control; format: functional; conditions: read-out: GI; method in brief: as §1
HCT-116 = assay: Cytotoxicity against human HCT-116 assessed as growth inhibition at 10 uM by NCI protocol relative to control; format: functional; conditions: read-out: GI; method in brief: as §1
HCT-15 = assay: Cytotoxicity against human HCT-15 assessed as growth inhibition at 10 uM by NCI protocol relative to control; format: functional; conditions: read-out: GI; method in brief: as §1
HT-29 = assay: Cytotoxicity against human HT29 assessed as growth inhibition at 10 uM by NCI protocol relative to control; format: functional; conditions: read-out: GI; method in brief: as §1
KM12 = assay: Cytotoxicity against human KM12 assessed as growth inhibition at 10 uM by NCI protocol relative to control; format: functional; conditions: read-out: GI; method in brief: as §1
SW-620 = assay: Cytotoxicity against human SW-620 assessed as growth inhibition at 10 uM by NCI protocol relative to control; format: functional; conditions: read-out: GI; method in brief: as §2
SF-268 = assay: Cytotoxicity against human SF-268 assessed as growth inhibition at 10 uM by NCI protocol relative to control; format: functional; conditions: read-out: GI; method in brief: as §1
SF-295 = assay: Cytotoxicity against human SF-295 assessed as growth inhibition at 10 uM by NCI protocol relative to control; format: functional; conditions: read-out: GI; method in brief: as §1
SF-539 = assay: Cytotoxicity against human […] assessed as growth inhibition at 10 uM by NCI protocol relative to control; format: functional; conditions: read-out: GI; method in brief: as §1
SNB-19 = assay: Cytotoxicity against human SNB-19 assessed as growth inhibition at 10 uM by NCI protocol relative to control; format: functional; conditions: read-out: GI; method in brief: as §2
SNB-75 = assay: Cytotoxicity against human SNB-75 assessed as growth inhibition at 10 uM by NCI protocol relative to control; format: functional; conditions: read-out: GI; method in brief: as §2
U-251 = assay: Cytotoxicity against human U251 assessed as growth inhibition at 10 uM by NCI protocol relative to control; format: functional; conditions: read-out: GI; method in brief: as §2
M14 = assay: Cytotoxicity against human M14 assessed as growth inhibition at 10 uM by NCI protocol relative to control; format: functional; conditions: read-out: GI; method in brief: as §1
MDA-MB-435 = assay: Cytotoxicity against human MDA-MB-435 assessed as growth inhibition at 10 uM by NCI protocol relative to control; format: functional, cell-based; method in brief: as §1
SK-MEL-2 = assay: Cytotoxicity against human SK-MEL-2 assessed as growth inhibition at 10 uM by NCI protocol relative to control; format: functional; conditions: read-out: GI; method in brief: as §1
SK-MEL-28 = assay: Cytotoxicity against human SK-MEL-28 assessed as growth inhibition at 10 uM by NCI protocol relative to control; format: functional; conditions: read-out: GI; method in brief: as §1
SK-MEL-5 = assay: Cytotoxicity against human SK-MEL-5 assessed as growth inhibition at 10 uM by NCI protocol relative to control; format: functional; conditions: read-out: GI; method in brief: as §1
UACC-62 = assay: Cytotoxicity against human UACC-62 assessed as growth inhibition at 10 uM by NCI protocol relative to control; format: functional; conditions: read-out: GI; method in brief: as §2
IGROV-1 = assay: Cytotoxicity against human IGROVI assessed as growth inhibition at 10 uM by NCI protocol relative to control; format: functional; conditions: read-out: GI; method in brief: as §1
OVCAR-3 = assay: Cytotoxicity against human OVCAR-3 assessed as growth inhibition at 10 uM by NCI protocol relative to control; format: functional; conditions: read-out: GI; method in brief: as §1
OVCAR-4 = assay: Cytotoxicity against human OVCAR-4 assessed as growth inhibition at 10 uM by NCI protocol relative to control; format: functional; conditions: read-out: GI; method in brief: as §1
OVCAR-8 = assay: Cytotoxicity against human OVCAR-8 assessed as growth inhibition at 10 uM by NCI protocol relative to control; format: functional; conditions: read-out: GI; method in brief: as §1
SK-OV-3 = assay: Cytotoxicity against human SK-OV-3 assessed as growth inhibition at 10 uM by NCI protocol relative to control; format: functional; conditions: read-out: GI; method in brief: as §1
786-0 = assay: Cytotoxicity against human 786-0 assessed as growth inhibition at 10 uM by NCI protocol relative to control; format: functional; conditions: read-out: GI; method in brief: as §1
A498 = assay: Cytotoxicity against human A498 assessed as growth inhibition at 10 uM by NCI protocol relative to control; format: functional; conditions: read-out: GI; method in brief: as §1
CAKI-1 = assay: Cytotoxicity against human Caki1 assessed as growth inhibition at 10 uM by NCI protocol relative to control; format: functional; conditions: read-out: GI; method in brief: as §1
RXF 393 = assay: Cytotoxicity against human RXF 393 assessed as growth inhibition at 10 uM by NCI protocol relative to control; format: functional; conditions: read-out: GI; method in brief: as §1
UO-31 = assay: Cytotoxicity against human UO31 assessed as growth inhibition at 10 uM by NCI protocol relative to control; format: functional; conditions: read-out: GI; method in brief: as §2
DU-145 = assay: Cytotoxicity against human DU-145 assessed as growth inhibition at 10 uM by NCI protocol relative to control; format: functional; conditions: read-out: GI; method in brief: as §1
MCF7 = assay: Cytotoxicity against human MCF7 assessed as growth inhibition at 10 uM by NCI protocol relative to control; format: functional; conditions: read-out: GI; method in brief: as §1
BT-549 = assay: Cytotoxicity against human BT-549 assessed as growth inhibition at 10 uM by NCI protocol relative to control; format: functional; conditions: read-out: GI; method in brief: as §1
MDA-MB-468 = assay: Cytotoxicity against human MDA-MB-468 assessed as growth inhibition at 10 uM by NCI protocol relative to control; format: functional; conditions: read-out: GI; method in brief: as §1
T47D = assay: Cytotoxicity against human T47D cells assessed as reduction in cell viability after 3 hrs by MTT assay

Structure (SMILES): O=C(CN1CCN(c2cc(=O)n(-c3ccccc3)c3ccccc23)CC1)Nc1nc(-c2ccccc2)cs1
- inhibition of growth at 10 µM (HL-60): 62.9%
- inhibition of growth at 10 µM (MOLT-4): 82.2%
- inhibition of growth at 10 µM (SR): 48.7%
- inhibition of growth at 10 µM (A549): 43.8%
- inhibition of growth at 10 µM (EKVX): 54.5%
- growth inhibition (GI) (HOP-92): inactive
- inhibition of growth at 10 µM (NCI-H226): 51.8%
- inhibition of growth at 10 µM (NCI-H23): 39.2%
- inhibition of growth at 10 µM (NCI-H322M): 10.6%
- inhibition of growth at 10 µM (NCI-H522): 33.5%
- inhibition of growth at 10 µM (COLO 205): 39.9%
- inhibition of growth at 10 µM (HCC 2998): 18.2%
- inhibition of growth at 10 µM (HCT-116): 46.6%
- inhibition of growth at 10 µM (HCT-15): 74.8%
- inhibition of growth at 10 µM (HT-29): 27%
- inhibition of growth at 10 µM (KM12): 37%
- inhibition of growth at 10 µM (SW-620): 31.4%
- inhibition of growth at 10 µM (SF-268): 20.8%
- inhibition of growth at 10 µM (SF-295): 33.3%
- inhibition of growth at 10 µM (SF-539): 22.9%
- inhibition of growth at 10 µM (SNB-19): 14.8%
- inhibition of growth at 10 µM (SNB-75): 28.4%
- inhibition of growth at 10 µM (U-251): 40.8%
- inhibition of growth at 10 µM (M14): 26.6%
- growth inhibition (GI) (MDA-MB-435): inactive
- inhibition of growth at 10 µM (SK-MEL-2): 11.1%
- inhibition of growth at 10 µM (SK-MEL-28): 28.8%
- inhibition of growth at 10 µM (SK-MEL-5): 94.7%
- inhibition of growth at 10 µM (UACC-62): 36.1%
- inhibition of growth at 10 µM (IGROV-1): 32.5%
- inhibition of growth at 10 µM (OVCAR-3): 27.5%
- inhibition of growth at 10 µM (OVCAR-4): 76.7%
- inhibition of growth at 10 µM (OVCAR-8): 30.2%
- inhibition of growth at 10 µM (SK-OV-3): 29.2%
- inhibition of growth at 10 µM (786-0): 10.7%
- inhibition of growth at 10 µM (A498): 33.8%
- inhibition of growth at 10 µM (CAKI-1): 38.6%
- inhibition of growth at 10 µM (RXF 393): 23.1%
- inhibition of growth at 10 µM (UO-31): 58.4%
- inhibition of growth at 10 µM (DU-145): 27.3%
- inhibition of growth at 10 µM (MCF7): 72.4%
- inhibition of growth at 10 µM (BT-549): 33%
- inhibition of growth at 10 µM (MDA-MB-468): 86.7%
- IC50 (T47D): 10.3 µM
